# ChEMBL document CHEMBL1138269, “Antimicrobial lexitropsins containing amide, amidine, and alkene linking groups” (J Med Chem, 2007)
# Tests used:
# Format in all cases: functional
# Candida albicans = assay: Antifungal activity against Candida albicans NCPF 3179; settings: Candida albicans; read-out: MIC
# How it was run: (§1)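 Antifungal microdilution in Sabouraud broth. Test sample at 200 µg mL-1 working solution in sterile water was serially doubled down successive rows. Incubation was at 25 °C, followed by visual growth check and addition of resazurin indicator. Read-out is MIC in µg mL-1.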
# Staphylococcus aureus [1] = assay: Antibacterial activity against methicillin-resistant Staphylococcus aureus clinical isolate 5
# How it was run: (§2)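 Broth microdilution MIC against clinical S. aureus isolates (incl. MRSA), run per NCCLS guidelines in 96-well plates. Test sample dissolved in sterile water to a 200 µg mL-1 working concentration, then doubling dilutions in Mueller-Hinton broth. Incubated at 37 °C, growth read visually plus resazurin indicator. MIC reported in µg/mL.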
# Staphylococcus aureus [2] = assay: Antibacterial activity against methicillin-resistant Staphylococcus aureus clinical isolate 2; how it was run: as §2
# Staphylococcus aureus [3] = assay: Antibacterial activity against methicillin-resistant Staphylococcus aureus clinical isolate 4; how it was run: as §2
# Staphylococcus aureus [4] = assay: Antibacterial activity against methicillin-sensitive Staphylococcus aureus NCTC 6571; settings: Staphylococcus aureus, NCTC 6571; read-out: MIC
# How it was run: (§3)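 Broth microdilution in Mueller-Hinton broth. Samples were dissolved in sterile water to 200 µg mL-1 as the working solution and doubling dilutions were made across rows. Plates were incubated at 37 °C and inspected visually, with resazurin added as growth indicator. MIC reported in µg mL-1.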
# Enterococcus faecalis = assay: Antibacterial activity against Streptococcus faecalis NCTC 775; settings: Enterococcus faecalis, NCTC 775; read-out: MIC; how it was run: as §3
# [5] = test system: Mycolicibacterium fortuitum; assay: Antibacterial activity against Mycobacterium fortuitum NCTC 10394; how it was run: as §3
# Aspergillus niger = assay: Antifungal activity against Aspergillus niger IMI 149007; how it was run: as §1
# Staphylococcus aureus [6] = assay: Antibacterial activity against methicillin-resistant Staphylococcus aureus clinical isolate 3; how it was run: as §2
# Staphylococcus aureus [7] = assay: Antibacterial activity against methicillin-resistant Staphylococcus aureus clinical isolate 1; how it was run: as §2
SMILES,MIC (Candida albicans),MIC (Staphylococcus aureus [1]),MIC (Staphylococcus aureus [2]),MIC (Staphylococcus aureus [3]),MIC (Staphylococcus aureus [4]),MIC (Enterococcus faecalis),MIC [5],MIC (Aspergillus niger),MIC (Staphylococcus aureus [6]),MIC (Staphylococcus aureus [7])
CC(C)CCc1sc(NC(=O)c2cc3ccccc3cn2)nc1C(=O)Nc1cc(C(=O)NCCCN(C)C)n(C)c1,> 50 µg/mL,32 µg/mL,32 µg/mL,32 µg/mL,> 50 µg/mL,> 50 µg/mL,> 50 µg/mL,> 50 µg/mL,32 µg/mL,32 µg/mL
CN(C)CCCNC(=O)c1cc(NC(=O)c2cc(NC(=O)c3ccc(/C=C/c4cnc5ccccc5c4)cc3)cn2C)cn1C,> 50 µg/mL,25 µg/mL,25 µg/mL,25 µg/mL,32 µg/mL,13 µg/mL,> 50 µg/mL,> 50 µg/mL,25 µg/mL,25 µg/mL
COc1cccc(/C=C/c2ccc(C(=O)Nc3cc(C(=O)Nc4nc(C(=O)NCCCN(C)C)c(CCC(C)C)s4)n(C)c3)cc2)c1,> 50 µg/mL,8 µg/mL,8 µg/mL,8 µg/mL,> 50 µg/mL,> 50 µg/mL,> 50 µg/mL,> 50 µg/mL,8 µg/mL,8 µg/mL
CN(C)CCCNC(=O)c1cc(NC(=O)c2cc(NC(=O)c3ccc(/C=C/c4ccncc4)cc3)cn2C)cn1C,> 50 µg/mL,> 64 µg/mL,32 µg/mL,> 64 µg/mL,50 µg/mL,25 µg/mL,> 50 µg/mL,> 50 µg/mL,64 µg/mL,16 µg/mL
CC(C)c1sc(NC(=O)c2cc(NC(=O)c3cc(NC(=O)c4ccc5c(c4)OCO5)cn3C)cn2C)nc1C(=O)NCCCN(C)C,> 50 µg/mL,64 µg/mL,64 µg/mL,64 µg/mL,13 µg/mL,25 µg/mL,> 50 µg/mL,> 50 µg/mL,64 µg/mL,8 µg/mL
COc1cccc(C(=N)Nc2cc(C(=O)Nc3cc(C(=O)Nc4cc(C(=O)NCCc5ccccn5)n(C)c4)n(C)c3)n(C)c2)c1,> 50 µg/mL,> 64 µg/mL,> 64 µg/mL,> 64 µg/mL,50 µg/mL,> 50 µg/mL,> 50 µg/mL,> 50 µg/mL,> 64 µg/mL,> 64 µg/mL
CC(C)CCn1cc(NC(=O)c2cc(NC(=O)c3cccc(Cl)c3)cn2C)cc1C(=O)Nc1cc(C(=O)NCCCN(C)C)n(C)c1,> 50 µg/mL,16 µg/mL,16 µg/mL,16 µg/mL,13 µg/mL,6 µg/mL,> 50 µg/mL,> 50 µg/mL,16 µg/mL,16 µg/mL
COc1ccc(/C=C/c2ccc3cc(C(=O)Nc4cc(C(=O)Nc5cc(C(=O)NCCN6CCOCC6)n(C)c5)n(C)c4)ccc3n2)cc1,> 50 µg/mL,> 64 µg/mL,> 64 µg/mL,> 64 µg/mL,> 50 µg/mL,25 µg/mL,> 50 µg/mL,50 µg/mL,> 64 µg/mL,4 µg/mL
CC(=N)Nc1cc(C(=O)Nc2cc(C(=O)Nc3cc(C(=O)NCCCN4CCOCC4)n(C)c3)n(C)c2)n(C)c1,> 50 µg/mL,> 64 µg/mL,> 64 µg/mL,> 64 µg/mL,> 50 µg/mL,> 50 µg/mL,> 50 µg/mL,> 50 µg/mL,> 64 µg/mL,> 64 µg/mL
CC(C)CCc1sc(NC(=O)c2cc(NC(=O)c3cc(/C=C/c4ccc([N+](=O)[O-])cc4)cn3C)cn2C)nc1C(=O)NCCCN(C)C,> 50 µg/mL,> 64 µg/mL,> 64 µg/mL,> 64 µg/mL,> 50 µg/mL,> 50 µg/mL,> 50 µg/mL,> 50 µg/mL,> 64 µg/mL,> 64 µg/mL
CN(C)CCCNC(=O)c1cc(NC(=O)c2cc(NC(=O)c3cc(NC(=O)c4ccc(Cl)c(Cl)n4)cn3C)cn2C)cn1C,25 µg/mL,–,–,–,> 50 µg/mL,> 50 µg/mL,> 50 µg/mL,50 µg/mL,–,–
CC(=N)Nc1cc(C(=O)Nc2cc(C(=O)Nc3cc(C(=O)NCCN4CCOCC4)n(C)c3)n(C)c2)n(C)c1,> 50 µg/mL,–,–,–,50 µg/mL,> 50 µg/mL,> 50 µg/mL,50 µg/mL,–,–
CC(=N)Nc1cc(C(=O)Nc2cc(C(=O)Nc3nc(C(=O)NCCCN(C)C)c(CCC(C)C)s3)n(C)c2)n(C)c1,50 µg/mL,–,–,–,> 50 µg/mL,> 50 µg/mL,> 50 µg/mL,> 50 µg/mL,–,–
